Measurements reported in ChEMBL document CHEMBL5055621, “Synthesis and Characterization of the Novel Rodent-Active and CNS-Penetrant P2X7 Receptor Antagonist Lu AF27139” (J Med Chem, 2021).

What was measured:
[1] = Inhibition of BzATP-induced current in rat primary microglia cells measured after repeated BzATP treatment at -60 mV at 100 nM by whole cell patch clamp assay relative to control; format: functional
Summary of the method: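 Rat primary microglia were whole-cell patch-clamped at −60 mV (external pH 7.4 with 1.8 mM CaCl2; CsCl/EGTA internal pH 7.2). Currents came from 10 s applications of 300 μM BzATP, applied repeatedly. Compound was applied by gravity via capillary for 60 s, and inhibition was taken relative to the control response.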

[2] = Inhibition of BzATP-induced IL-1beta in rat primary microglia cells primed with LPS measured after repeated BzATP treatment by microplate reader; format: functional, tissue-based
Summary of the method: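 Cortical microglia from rat (P3 pups) or mouse were plated 1 day before assay and primed with 3 EU/mL LPS for 3.5 h. Compound was added for 30 min, then BzATP (1 mM) for 30 min at 37 °C. IL-1β was measured by MesoScale assay, normalised to BCA protein, and given as mean ± SD.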

[3] = target: T1, P2X purinoceptor 7 (Homo sapiens, UniProt Q99572); assay: Displacement of [3H]-A-804598 from human P2X7 receptor expressed in HEK293 cell membrane by in vitro binding assay; format: cell membranes
T1 sequence (Q99572 whole entry): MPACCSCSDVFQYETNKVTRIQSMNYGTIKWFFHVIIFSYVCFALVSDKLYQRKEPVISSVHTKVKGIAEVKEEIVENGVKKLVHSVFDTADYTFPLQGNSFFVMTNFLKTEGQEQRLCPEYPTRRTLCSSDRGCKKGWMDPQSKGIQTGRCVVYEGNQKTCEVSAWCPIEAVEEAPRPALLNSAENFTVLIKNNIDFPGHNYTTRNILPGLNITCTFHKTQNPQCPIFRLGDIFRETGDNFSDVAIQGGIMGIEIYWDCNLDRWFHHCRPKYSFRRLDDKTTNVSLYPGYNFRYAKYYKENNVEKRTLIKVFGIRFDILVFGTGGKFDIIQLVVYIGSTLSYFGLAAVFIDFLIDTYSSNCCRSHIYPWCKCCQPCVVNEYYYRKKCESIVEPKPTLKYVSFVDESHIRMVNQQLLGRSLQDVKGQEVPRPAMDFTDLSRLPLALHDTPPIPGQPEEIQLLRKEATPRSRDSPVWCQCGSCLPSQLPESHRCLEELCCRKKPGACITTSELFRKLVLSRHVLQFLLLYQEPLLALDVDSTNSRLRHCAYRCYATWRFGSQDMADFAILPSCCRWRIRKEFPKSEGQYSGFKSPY

[4] = Free plasma concentration in rat at 100 mg/kg, po after 1 hr by ex vivo equilibrium dialysis; format: ADME, organism-based
Summary of the method: (§1)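 Male Sprague–Dawley rats were dosed orally at 1–100 mg/kg, and total plasma concentration was measured at 1 and 2 h. This was multiplied by fraction unbound from ex vivo equilibrium dialysis; mean ± SEM, n = 3 animals.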

[5] = Free plasma concentration in rat at 1 mg/kg, po after 1 hr by ex vivo equilibrium dialysis; format: ADME, organism-based; summary of the method: as §1
[6] = target: T2, P2X purinoceptor 7 (Rattus norvegicus, UniProt Q64663); assay: Antagonist activity at rat P2X7 receptor expressed in HEK293 cells assessed as inhibition of BzATP-induced current at -60 mV by whole cell QPatch electrophysiology; format: cell-based
T2 sequence (Q64663 whole entry): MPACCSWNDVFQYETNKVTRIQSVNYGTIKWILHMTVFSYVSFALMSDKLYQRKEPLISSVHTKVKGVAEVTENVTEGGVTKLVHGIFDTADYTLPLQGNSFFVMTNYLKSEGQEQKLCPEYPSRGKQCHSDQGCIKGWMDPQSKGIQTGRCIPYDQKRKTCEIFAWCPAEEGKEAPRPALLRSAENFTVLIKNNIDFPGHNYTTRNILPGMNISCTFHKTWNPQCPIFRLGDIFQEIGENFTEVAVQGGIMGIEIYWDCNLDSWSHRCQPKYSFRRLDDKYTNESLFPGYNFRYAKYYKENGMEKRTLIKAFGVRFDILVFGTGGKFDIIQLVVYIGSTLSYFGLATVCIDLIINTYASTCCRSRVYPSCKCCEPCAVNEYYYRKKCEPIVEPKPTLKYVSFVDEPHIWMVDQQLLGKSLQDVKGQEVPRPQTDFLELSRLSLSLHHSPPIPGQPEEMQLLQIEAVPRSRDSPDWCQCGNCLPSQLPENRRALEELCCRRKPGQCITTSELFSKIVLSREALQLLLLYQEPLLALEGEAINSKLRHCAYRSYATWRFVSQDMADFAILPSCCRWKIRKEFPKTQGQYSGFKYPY
Summary of the method: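 QPatch automated whole-cell recording was done on rat P2X7-HEK293 cells held at −60 mV. External solution contained 0.1 mM MgCl2 and 0.3 mM CaCl2 (pH 7.4); the CsCl/EGTA internal was pH 7.2.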

[7] = in vitro; settings: rat, liver microsomes
[8] = Free plasma concentration in rat at 100 mg/kg, po after 2 hrs by ex vivo equilibrium dialysis; format: ADME, organism-based; summary of the method: as §1
[9] = Free plasma concentration in rat at 10 mg/kg, po after 1 hr by ex vivo equilibrium dialysis; format: ADME, organism-based; summary of the method: as §1
[10] = Induction of CYP3A4 mRNA expression in human primary hepatocytes at 10 uM; format: ADME, cell-based, Hepatocyte
Summary of the method: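 Human hepatocytes were exposed to 10 μM compound. CYP3A4 mRNA was measured as the relative increase, with rifampin at 10 μM as reference inducer.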

[11] = target: T3, P2X purinoceptor 7 (Mus musculus, UniProt Q9Z1M0); assay: Antagonist activity at mouse P2X7 receptor expressed in HEK293 cells assessed as inhibition of BzATP-induced calcium-flux measured after 60 mins by FLIPR analysis; format: cell-based
T3 sequence (Q9Z1M0 whole entry): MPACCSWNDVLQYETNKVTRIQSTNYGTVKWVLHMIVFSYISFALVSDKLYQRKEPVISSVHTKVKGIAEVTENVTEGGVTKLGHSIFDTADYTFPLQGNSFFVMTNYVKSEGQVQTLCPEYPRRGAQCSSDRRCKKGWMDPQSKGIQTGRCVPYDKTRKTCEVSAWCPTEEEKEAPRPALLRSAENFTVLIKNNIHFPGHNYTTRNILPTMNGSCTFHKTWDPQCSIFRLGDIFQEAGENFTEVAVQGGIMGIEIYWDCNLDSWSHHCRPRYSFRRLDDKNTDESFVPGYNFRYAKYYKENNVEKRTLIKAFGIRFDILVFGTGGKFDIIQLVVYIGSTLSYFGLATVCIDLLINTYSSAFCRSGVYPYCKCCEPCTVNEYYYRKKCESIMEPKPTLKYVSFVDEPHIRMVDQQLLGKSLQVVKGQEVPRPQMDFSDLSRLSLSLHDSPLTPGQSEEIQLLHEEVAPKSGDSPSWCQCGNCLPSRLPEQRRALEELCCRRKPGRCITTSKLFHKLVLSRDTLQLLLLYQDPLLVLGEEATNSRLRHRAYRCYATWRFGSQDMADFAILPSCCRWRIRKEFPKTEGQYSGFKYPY
Summary of the method: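 Stable rat or mouse P2X7 HEK293 cells in HBSS/20 mM HEPES/2.5 mM probenecid/0.05% BSA, pH 7.4, were loaded with Fluo-4 NW (37 °C 30 min, RT 30 min). After 30 min at RT, calcium fluorescence was read by FLIPR; n ≥ 3.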

- IC50 [2]: 38 nM
- Ki [3]: 55 nM
- Cp(f) [4]: 1460 nM
- Cp(f) [5]: 22.4 nM
- IC50 [6]: 66 nM
- CLint scaled at 1 h, 1 µM [7]: 85 mL/min/kg
- Cp(f) [8]: 497 nM
- Cp(f) [9]: 381 nM
- Activity [10]: 26.9%
- IC50 [11]: 22 nM
Compound: O=C(NC[C@H](c1ccc(Cl)cc1)N1CCOCC1)c1sc(-c2ncccn2)nc1C(F)(F)F
- inhibition at 0.1 µM [1]: 80%
